Experimental findings from paper PMC9051311 (RSC Advances, 2020) are described below.

The target in series [1] is T1, ACE (E.C. 3.4.15.1) from the lungs of rabbits (Oryctolagus cuniculus, UniProt P12822).
T1 sequence (P12822 34-1310): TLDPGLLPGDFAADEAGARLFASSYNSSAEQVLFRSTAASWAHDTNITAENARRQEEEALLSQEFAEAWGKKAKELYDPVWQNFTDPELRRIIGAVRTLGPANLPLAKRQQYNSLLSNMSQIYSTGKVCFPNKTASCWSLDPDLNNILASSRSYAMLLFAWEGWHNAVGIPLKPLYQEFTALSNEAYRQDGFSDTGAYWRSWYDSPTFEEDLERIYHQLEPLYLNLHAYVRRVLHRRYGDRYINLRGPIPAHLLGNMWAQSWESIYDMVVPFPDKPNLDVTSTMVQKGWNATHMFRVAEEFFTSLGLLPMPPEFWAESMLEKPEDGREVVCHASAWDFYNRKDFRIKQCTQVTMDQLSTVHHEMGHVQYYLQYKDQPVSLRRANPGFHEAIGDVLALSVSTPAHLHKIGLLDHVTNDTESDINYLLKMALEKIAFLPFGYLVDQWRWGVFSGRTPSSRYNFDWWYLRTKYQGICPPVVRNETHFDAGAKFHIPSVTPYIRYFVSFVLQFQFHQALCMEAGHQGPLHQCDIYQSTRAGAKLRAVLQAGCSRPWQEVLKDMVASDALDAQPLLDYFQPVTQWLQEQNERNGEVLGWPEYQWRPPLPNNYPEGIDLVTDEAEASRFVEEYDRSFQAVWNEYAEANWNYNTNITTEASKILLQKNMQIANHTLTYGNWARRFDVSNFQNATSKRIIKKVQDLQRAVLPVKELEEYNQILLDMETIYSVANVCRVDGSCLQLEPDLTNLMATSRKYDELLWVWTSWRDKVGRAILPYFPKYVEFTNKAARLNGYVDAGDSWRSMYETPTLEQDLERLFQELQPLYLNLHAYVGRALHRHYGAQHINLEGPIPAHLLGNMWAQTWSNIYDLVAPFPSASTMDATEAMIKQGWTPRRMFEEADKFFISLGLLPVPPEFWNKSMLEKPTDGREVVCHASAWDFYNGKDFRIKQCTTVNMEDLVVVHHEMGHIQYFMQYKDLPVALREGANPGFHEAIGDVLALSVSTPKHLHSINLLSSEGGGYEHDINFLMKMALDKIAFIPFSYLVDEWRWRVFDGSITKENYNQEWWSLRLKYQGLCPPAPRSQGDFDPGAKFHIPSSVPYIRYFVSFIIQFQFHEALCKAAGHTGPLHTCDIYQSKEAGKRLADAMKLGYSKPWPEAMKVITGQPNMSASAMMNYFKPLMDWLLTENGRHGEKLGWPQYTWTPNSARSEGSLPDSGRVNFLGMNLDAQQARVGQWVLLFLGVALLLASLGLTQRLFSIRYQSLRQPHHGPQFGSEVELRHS
Description: ACE inhibitory. Format: biochemical, rabbit. The gist of the method: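 Rabbit-lung ACE (solution at 25 mU mL−1) pre-incubated with sample for 10 min at 37 °C, then 30 min at 37 °C with HHL (10 mM solution in PBS). Stopped with 1 M HCl. Hippuric acid extracted into ethyl acetate, dried under vacuum, redissolved in water and read at A250 against a hippuric acid standard curve. Captopril positive control. % inhibition corrected for blanks; IC50 by non-linear regression; triplicate.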

A short description of series [2]: Observed solubility of the peptide in water. Format: physicochemical.

No end group written: not given here.

With “ETSGMKPTEL [ETSGMKPTEL, Glu–Thr–Ser–Gly–Met–Lys–Pro–Thr–Glu–Leu]”, in series [1], 2.15 ± 0.016 µM corresponded to half-maximal inhibition (IC50).

Turning to “ISSMGILVCL [ISSMGILVCL, Ile–Ser–Ser–Met–Gly–Ile–Leu–Val–Cys–Leu]”, half-maximal inhibition in series [1] (IC50) was put at 3.88 ± 0.004 µM. Moreover, the solubility in series [2] is not below 5000 µg/mL.
